High-throughput results (PubChem)
In the library only some 6.8% were active in any assay of this set; here they are far more common.
AI-2 QS modul: Vibrio harveyi AI-2 quorum sensing modulators, primary screen, JMH597 strain, luminescence/OD600 ratio; Vibrio harveyi JMH597 AI-2 luminescence/OD600 ratio, 9 h; stronger effect = lower value; strain lacks LuxN and CqsS sensors; 0 = neutral-control median; activity change, % at 7.5 µM; actives 0.4% (n = 300,000); AID 2094, 2009; in the data active = activity change below about -75%, passing the limit was not always enough;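 also: luminescence divided by OD600 gain over 9 h not by final OD600 alone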
PHOSPHO1 block: PubChem AID 1565 | inhibition, % at 13.3 µM | recombinant PHOSPHO1, absorbance phosphatase assay | actives 1.1% (n = 290,000) | Phosphoethanolamine/phosphocholine phosphatase (Homo sapiens), Q8TCT1; in the data active = inhibition above about 60%
Target sequence (Q8TCT1 whole entry, looked up): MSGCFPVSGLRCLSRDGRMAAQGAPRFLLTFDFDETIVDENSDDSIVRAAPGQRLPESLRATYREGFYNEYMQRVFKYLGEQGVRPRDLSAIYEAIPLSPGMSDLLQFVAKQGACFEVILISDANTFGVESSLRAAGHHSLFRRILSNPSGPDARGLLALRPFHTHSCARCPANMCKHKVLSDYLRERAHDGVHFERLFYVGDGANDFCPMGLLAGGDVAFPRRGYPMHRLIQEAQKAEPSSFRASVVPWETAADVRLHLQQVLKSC
ALR inh: inhibitors of human ALR sulfhydryl oxidase, primary screen, biochemical, H2O2 detection, HRP-luminol luminescence, single point; FAD-linked sulfhydryl oxidase ALR (Homo sapiens), P55789; purified ALR, DTT oxidation; inhibition, % (test concentration not listed); actives 3.8% (n = 290,000); AID 485317, 2010;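 active = mean replicate inhibition above about 79%, with every replicate also reaching it, limit read from the data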
Target sequence (P55789 whole entry, looked up): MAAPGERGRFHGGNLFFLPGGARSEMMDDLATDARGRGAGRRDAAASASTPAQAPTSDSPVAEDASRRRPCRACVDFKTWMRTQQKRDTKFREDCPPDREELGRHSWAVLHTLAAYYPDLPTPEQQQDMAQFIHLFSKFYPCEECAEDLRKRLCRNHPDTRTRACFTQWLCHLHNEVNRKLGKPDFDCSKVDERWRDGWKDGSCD
HSF-1 act: HSF-1 activators, primary screen, NIH3T3-HGL cells, MG132 stress, luminescence, single point | actives 1.7% (n = 300,000) | activation, % at 9 µM | AID 504408, 2011 | NIH3T3-HGL HSF-1 luciferase reporter, 8 h; 100% = twice DMSO control signal;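 active = mean replicate activation of at least 50% with a set share of replicates each reaching 50%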;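 also: 0% = median of the neutral control wells and 100% = twice that signal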
HCV core dimer: inhibitors of HCV core protein dimerization, primary screen, biochemical, TR-FRET, high-throughput | inhibition, % at 5 µM | TR-FRET GST/Flag-core106 dimerization, 1536-well | actives 0.33% (n = 300,000);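 active = inhibition above the mean of all tested compounds plus 3 SD, set per screening campaign, cut at about 45% in these data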
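test system = GST/Flag-tagged HCV core106 proteins | probe or stimulus = Eu donor and XL665 acceptor anti-tag antibodies | times = compound-protein-antibody incubation 4 h at 22.5 °C | signal = TR-FRET, excitation 340 nm, emission 617 and 671 nm | measure = percent inhibition of core106 dimerization signal | controls = wells lacking GST-core106 and wells with excess unlabelled core106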
HSF1 inh: HSF1 inhibitors in luciferase reporter cells, primary screen, cell-based, NIH3T3, luminescence | NIH3T3-HGL HSE-luciferase, MG132-induced, luminescence 8 h; stronger effect = lower value | activity change, negative = inhibition, % at 7.5 µM (by protocol) | actives 0.77% (n = 300,000) | AID 2098, 2009;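 active = more than half of replicate wells show activity change below -50%, luminescence cut by over half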;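 also: luciferase reports HSF-1 transcriptional activity via heat shock element; 0% = median of DMSO wells and -100% = zero luminescence signal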
* hit, by the source's call; · = not tested or not shown; ! = not confirmed by another sample.

SMILES | AI-2 QS modul | PHOSPHO1 block | ALR inh | HSF-1 act | HCV core dimer | HSF1 inh
CCC(C)(C)c1nnc(NC(=O)C2CC(=O)N(CCc3ccc(F)cc3)C2)s1 (stereo not drawn) | 17 | 24 | 4 | 0 | -5 | 3
CC(C)(C)c1cc[n+](-c2nc([O-])sc2C=O)cc1 | 8 | -5 | 2 | 3 | -3 | -8
CCN(c1ccccc1)S(=O)(=O)c1cc(C(=O)OC2CCOC2=O)ccc1C (stereo not drawn) | · | · | -4 | · | · | ·
COc1cccc(-c2cc(C(=O)N3CCOCC3)no2)c1 | 12 | 40 | 0 | 61* | -8 | 23
O=C(COC(=O)Cc1ccccc1F)Nc1ccc(F)cc1F | 12 | 34 | 54 | -22 | 7 | -3
O=C(N/N=C/c1ccco1)c1cc(-c2ccncc2)nc2ccccc12 | 6 | · | · | 19 | · | 1
FC(F)(F)c1nnc2ccc(Sc3ccccn3)nn12 | 13 | 23 | -1 | -9 | -4 | -8
Cc1ccc(CNC(=O)CSc2c3c(nc4cc(Cl)ccc24)CCCC3)o1 | 14 | 12 | · | 65* | 34 | 44
Cc1ccc(NC(=O)c2cc3c(=O)oc4ccccc4c3s2)nc1 | 30 | -2 | · | 97* | -10 | 54
Cc1cc(NC(=O)CSc2nnc(C)n2C)no1 | 16 | 42 | -5 | -68 | -6 | -59*
C[C@]12C=CC(=O)C=C1CC[C@@H]1C2C(O)C[C@@]2(C)C1CC[C@]2(O)C(=O)COC(=O)CCC(=O)NC(CC(=O)O)C(=O)O (stereo partly drawn) | 11 | · | -15 | -49 | 3 | -49
COc1ccc(Nc2nc(-c3sc(N)nc3C)cs2)cc1 | -9 | 68* | -4 | 23 | 2 | 4
CCOC(=O)CSc1nc2ccc(N)cc2s1 | 30 | 83* | 99* | -5 | 7 | -2
Cc1nc(-c2cccc(S(=O)(=O)N3CCCCC3)c2)cs1 | 8 | 28 | 23 | 10 | 1 | -1
CC12CCC(=O)N1C(C(=O)Nc1nnc(SCc3ccc(F)cc3)s1)CS2 (stereo not drawn) | 17 | 1 | 0 | 2 | 5 | 2
CCOC(=O)C(C(C)=O)c1c(Br)c(O)c(O)c2c(C(=O)c3ccc(C)cc3)coc12 (stereo not drawn) | 24 | 11 | -7 | 7 | 40 | 5
C[N+](C)(C)C/C=C1/COCO1 | 20 | 90* | -4 | 8 | -8 | 0
CCCc1nn2c(N)c(/C=C3\C=Nc4ccccc43)c(=O)nc2s1 | 23 | 32 | 92*! | -1 | -17 | -9
CCc1ccc(S(=O)(=O)/N=C2\C=C(Nc3ccc(O)cc3)C(=O)c3ccccc32)cc1 | -1 | -4 | · | -96 | -3 | -95*
COc1cc(/C=C(\C#N)c2ccccn2)ccc1OCc1ccccc1 | 22 | 2 | 54 | 22 | -4 | 15
CCc1cccc(NC(=O)c2cc(OC)c(OC)c(OC)c2)c1 | 6 | -17 | -5 | 20 | 0 | 11
COc1ccc(N=C2C(=O)Nc3ccccc32)cc1 | 24 | 14 | 86* | -27 | 6 | -25
CC(C)COc1cccc(C(=O)N(CC(=O)Nc2ccccc2C(F)(F)F)Cc2ccco2)c1 | · | · | -3 | · | · | ·
O=C(COc1ccc(Cl)cc1Cl)NCc1ccco1 | -3 | 4 | 20 | · | -1 | ·
COCc1c(C(=O)NC2CCCCCC2)oc2ccccc12 | 2 | -3 | 89* | 5 | 2 | 0
SMILES | AI-2 QS modul | PHOSPHO1 block | ALR inh | HSF-1 act | HCV core dimer | HSF1 inh
CCOc1cc2[nH]c(=S)n(C3CC3)c(=O)c2cc1OCC | 15 | 6 | 1 | 6 | -3 | -4
COc1ccc(C(C(=O)NCC2CCCO2)N(C(=O)CNC(=O)c2cccs2)c2ccc(C)cc2)cc1OC (stereo not drawn) | 26 | 21 | -3 | 4 | 5 | -6
O=c1c(/C=N\NS(=O)(=O)c2ccccc2)coc2ccc(Cl)cc12 | 0 | · | 4 | -79 | 4 | -75*
COC(=O)c1ccc(/C=C/c2nc3ccccc3c(=O)[nH]2)cc1 | 26 | 15 | 0 | 62* | 17 | 32
COCCCNC(=S)NNC(=O)c1ccc(S(=O)(=O)N2CCC(C)CC2)cc1 | 21 | 28 | 38 | -1 | -4 | 3
CCN(CC)S(=O)(=O)c1ccc(N2CC(C(=O)N3Cc4ccccc4CC3C(N)=O)CC2=O)cc1 (stereo not drawn) | · | · | 6 | · | · | ·
CC(C)NC(=O)COC(=O)c1ccccc1CSC1=NCCS1 | 32 | -28 | 0 | 2 | -7 | -1
O=C(NNC(=S)Nc1ccc(Cl)cc1)c1ccccc1OC(F)F | 33 | -7 | · | 59* | -12 | 19
CC12CCC(C(=O)NNc3ccccc3)(C(=O)C1=O)C2(C)C (stereo not drawn) | 24 | -25 | 98* | 11 | -2 | 15
CC(=O)c1ccc(N=C2C(=O)Nc3ccccc32)cc1 | -8 | 29 | -2 | 62* | 7 | 47
Cc1[nH]c2ccccc2c1C(=O)C(=O)N1CCN(c2ccccc2)CC1 | 13 | 38 | 21 | -9 | -10 | 4
CCn1c(=O)c(C(=O)CN2CCN(S(=O)(=O)c3cc(C)ccc3C)CC2)c(N)n(Cc2ccccc2)c1=O | 5 | -14 | -5 | 25 | 1 | 8
Cc1ccc(OCC(=O)NCCCNC(=O)c2ccccn2)cc1 | 17 | 2 | 4 | 15 | -3 | 2
C#CCn1cc(/C=N/Nc2nc3ccccc3[nH]2)c2ccccc21 | 27 | -18 | 11 | 370* | -33 | 288
CCc1ccc(/C=C2/SC(=S)N(CCC(=O)Nc3cccnc3)C2=O)cc1 | -1 | · | 0 | -2 | -2 | 8
Cc1ccc(-n2c(CCC(=O)O)ccc2-c2cccs2)cc1 | -3 | 8 | 94* | 21 | 7 | -2
CCn1c(=O)c2c3c(sc2n2cnnc12)CCC3 | 19 | -4 | -4 | -68 | -1 | -58*
Cc1ccc(NC(=O)C(C)OC(=O)Cn2cnc3ccccc3c2=O)cc1 (stereo not drawn) | 17 | · | 32 | 9 | -1 | 1
Cc1ccc2c(CN3CCN(S(=O)(=O)/C=C/c4ccccc4)CC3)cc(=O)oc2c1 | 22 | 9 | -18 | 78* | 12 | 28
CC(C)(C)c1ccc(C(=O)NCc2nnc(SCC(=O)NCC3CCCO3)o2)cc1 (stereo not drawn) | -3 | 5 | 21 | 6 | -15 | -3
CC1CCc2nc(NC(=O)C3CC3)sc2C1 (stereo not drawn) | 12 | -11 | · | 13 | 5 | 9
CCOC(=O)c1c(NC(=O)CSc2ncnc3ccccc23)sc(C(C)=O)c1C | 7 | -1 | 11 | 78* | 11 | 35
CC(c1ccon1)N(C)C(=O)CCc1nnc(C2(c3ccc(Cl)cc3)CCC2)o1 (stereo not drawn) | -11 | 37 | -25 | 4 | 2 | 2
